# Data as given in ChEMBL document CHEMBL1122201, “Carboxyimamidate, a low-molecular-weight polyelectrolyte with antitumor properties and low toxicity” (1982).
# Several values for one entry are separate records, joined by “and”; a condition that tells them apart may be missing. Equal values may be shown once.
# Experiments:
# [1] = species on record: Mus musculus; test: Increase in mean life span was measured against colon carcinoma; type: functional
# [2] = species on record: Mus musculus; test: Increase in mean life span was measured against B16 melanoma cells carcinoma 26; type: functional
# [3] = test system: Mus musculus; test: Ratio of mean tumor volume of treated groups to that of the mean of total untreated controls in the subcutaneous Lewis Lung Carcinoma model at a dose of 1200-1500 mg/kg/day; type: functional
# In short: (§1)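 Mice bearing sc Lewis lung carcinoma (groups of 10) received the saline-dissolved agent daily on days 1-5, 1-8 or 1-10, ip or sc. Perpendicular tumor diameters were measured with vernier calipers on day 14, and volume was taken as 0.5 × length × width². T/C is treated mean volume over the mean of all untreated controls (3-4 groups of 10), pooled across experiments as mean ± SE.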
# [4] = test system: Mus musculus; test: Percent increase of mean life span of treated groups relative to the mean of the untreated control groups in the subcutaneous Lewis Lung Carcinoma model at a dose of 158-251 (mg/kg)/day; type: functional
# In short: (§2)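 Lewis lung carcinoma model in mice, groups of 10. Dosing daily on days 1-5, 1-8 or 1-10, ip or subcutaneous. Dose ranges pooled from nine independent experiments run at different levels. ILS is the percent increase in mean life span, excluding cures, over the mean of 3 or 4 untreated control groups of 10. Survivors scored at day 60.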
# [5] = species on record: Mus musculus; test: Increase in mean life span was measured against Nettesheim lung carcinoma cells; type: functional
# In short: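 Tumor brei, 10%, 0.5 mL, implanted sc in groups of 10 mice: CD2F1 for Nettesheim and Madison, B6D2F1 for M5076. M5076 also implanted ip with the same inoculum; Madison im at 0.2 mL. Drug given ip in saline, 0.5 mL/mouse, at or below the maximally tolerated dose. ILS excludes long-term survivors. Animals held 60 days; t test.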
# [6] = species on record: Mus musculus; test: Increase in mean life span was measured against colon carcinoma 26; type: functional
# In short: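 Colon carcinoma 26: 0.5 mL of 1% brei implanted sc or ip in groups of 10 CD2F1 mice. Drug given ip in sterile saline, 0.5 mL/mouse, at or below the maximally tolerated dose for the schedule. Mean life span excludes long-term tumor-free survivors. Animals held 60 days; Student's t test against untreated controls.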
# [7] = test system: Mus musculus; test: Average proportion of total treated mice without palpable tumors was determined in the subcutaneous Lewis Lung Carcinoma model at a dose of 900-1000 (mg/kg)/day; type: functional
# In short: (§3)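 Sc-implanted Lewis lung carcinoma in mice, groups of 10. Agent dissolved in sterile saline and given daily on days 1-5, 1-8 or 1-10, ip or sc (0.5 mL/mouse). Each experiment had 3 or 4 untreated control groups of 10. The read-out was the average proportion of treated mice without palpable tumor on day 14, pooled over independent experiments as mean ± SE.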
# [8] = test system: Mus musculus; test: Proportion of survivors was determined on the 60th day at a dose of 1200-1500 (mg/kg)/day; type: functional; in short: as §2
# [9] = test system: Mus musculus; test: Ratio of mean tumor volume of treated groups to that of the mean of total untreated controls in the subcutaneous Lewis Lung Carcinoma model at a dose of 62-75 mg/kg/day; type: functional; in short: as §1
# [10] = test system: Mus musculus; test: Percent increase of mean life span of treated groups relative to the mean of the untreated control groups in the subcutaneous Lewis Lung Carcinoma model at a dose of 62-75 (mg/kg)/day; type: functional; in short: as §2
# [11] = test system: Mus musculus; test: Proportion of survivors was determined on the 60th day at a dose of 158-251 mg/kg/day; type: functional; in short: as §2
# [12] = test system: Mus musculus; test: Average proportion of total treated mice without palpable tumors was determined in the subcutaneous Lewis Lung Carcinoma model at a dose of 300-400 (mg/kg)/day; type: functional; in short: as §3
# [13] = species on record: Mus musculus; test: Tumor weight inhibition against colon carcinoma 26
# [14] = species on record: Mus musculus; test: Increase in mean life span was measured against B16 melanoma cells; type: functional
# [15] = test system: Mus musculus; test: Percent increase of mean life span of treated groups relative to the mean of the untreated control groups in the subcutaneous Lewis Lung Carcinoma model at a dose of 1200-1500 (mg/kg)/day; type: functional; in short: as §2
# [16] = test system: Mus musculus; test: Ratio of mean tumor volume of treated groups to that of the mean of total untreated controls in the subcutaneous Lewis Lung Carcinoma model at a dose of 500-600 (mg/kg)/day; type: functional; in short: as §1
# [17] = test system: Mus musculus; test: Ratio of mean tumor volume of treated groups to that of the mean of total untreated controls in the subcutaneous Lewis Lung Carcinoma model at a dose of 900-1000 mg/kg/day; type: functional; in short: as §1
# [18] = test system: Mus musculus; test: Proportion of survivors was determined on the 60th day at a dose of 2400-2512 (mg/kg)/day; type: functional; in short: as §2
# [19] = test system: Mus musculus; test: Average proportion of total treated mice without palpable tumors was determined in the subcutaneous Lewis Lung Carcinoma model at a dose of 100-125 (mg/kg)/day; type: functional; in short: as §3
# [20] = test system: Mus musculus; test: Percent increase of mean life span of treated groups relative to the mean of the untreated control groups in the subcutaneous Lewis Lung Carcinoma model at a dose of 300-400 (mg/kg)/day; type: functional; in short: as §2
# [21] = test system: Mus musculus; test: Proportion of survivors was determined on the 60th day at a dose of 62-75 mg/kg/day; type: functional; in short: as §2
# [22] = test system: Walker carcinosarcoma 256 (Rattus norvegicus); test: Tumor weight inhibition Walker carcinosarcoma cells against
# [23] = species on record: Mus musculus; test: Tumor weight inhibition against M5076 ovarian tumor
# [24] = test system: Mus musculus; test: Average proportion of total treated mice without palpable tumors was determined in the subcutaneous Lewis Lung Carcinoma model at a dose of 62-75 (mg/kg)/day; type: functional; in short: as §3
# [25] = species on record: Mus musculus; test: Tumor weight inhibition against Madison 109 lung carcinoma cells
# [26] = test system: Mus musculus; test: Percent increase of mean life span of treated groups relative to the mean of the untreated control groups in the subcutaneous Lewis Lung Carcinoma model at a dose of 500-600 (mg/kg)/day; type: functional; in short: as §2
# [27] = species on record: Rattus norvegicus; test: Increase in mean life span was measured against Walker carcinosarcoma cells
# [28] = test system: Mus musculus; test: Percent increase of mean life span of treated groups relative to the mean of the untreated control groups in the subcutaneous Lewis Lung Carcinoma model at a dose of 2400-2512 (mg/kg)/day; type: functional; in short: as §2
compound,measurement,setting,value
CC(c1ccccc1)C1C(=O)NC(=O)C1CCC(C(N)=O)C(CCC(CC(=O)O)C(N)=O)C(=O)O.N.N (stereo not drawn),ILS,[1],14%
same,ILS,[2],7%
same,T/C,[3],0.16
same,ILS,[4],15%
same,ILS,[5],6%
same,ILS,[6],22%
same,Average proportion,[7],0.47
same,Proportion of survivors,[8],0.21
same,T/C,[9],0.59
same,ILS,[10],12%
same,Proportion of survivors,[11],0.04
same,Average proportion,[12],0.27
same,TWI,[13],70
same,ILS,[14],21% and 11%
same,ILS,[15],24%
same,T/C,[16],0.32
same,T/C,[17],0.17
same,Proportion of survivors,[18],0.13
same,Average proportion,[19],0.1
same,ILS,[20],17%
same,Proportion of survivors,[21],0.03
same,TWI,[22],21
same,TWI,[23],89
same,Average proportion,[24],0.08
same,TWI,[25],67 and 78 and 50
same,ILS,[26],15%
same,ILS,[27],3%
same,ILS,[28],-28%
